Assay type in all cases: functional, cell-based
Experiment [1] has as its target T1, Melanocortin receptor 4 (Mus musculus, UniProt P56450). As to the kind of experiment: Agonist activity at mouse melanocortin receptor 4 expressed in HEK293 cells assessed as stimulation of intracellular cAMP accumulation incubated for 24 hrs by beta-galactosidase reporter gene assay. The method, boiled down:
(§1)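 After lysis, ONPG hydrolysis was read at 405 nm and normalized to Bradford protein and maximal NDP-MSH response. Duplicates, ≥3 independent experiments; 100 μM dropped from fits where toxic.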
On the technique in general: Cyclic AMP is a second messenger, typically raised through Gs and lowered through Gi signalling.

Experiment [2] addresses Melanocortin receptor 5 (Mus musculus, UniProt P41149). As to the kind of experiment: Agonist activity at mouse melanocortin receptor 5 expressed in HEK293 cells assessed as stimulation of intracellular cAMP accumulation incubated for 24 hrs by beta-galactosidase reporter gene assay.
In experiment [3] the target is T2, Melanocyte-stimulating hormone receptor (Mus musculus, UniProt Q01727). As to the kind of experiment: Agonist activity at mouse melanocortin receptor 1 expressed in HEK293 cells assessed as stimulation of intracellular cAMP accumulation incubated for 24 hrs by beta-galactosidase reporter gene assay.
The target of experiment [4] is T1, Melanocortin receptor 4. As to the kind of experiment: Antagonist activity at mouse melanocortin receptor 4 expressed in HEK293 cells assessed as inhibition of NDP-MSH-induced intracellular cAMP accumulation incubated for 24 hrs by beta-galactosidase reporter gene assay. As to conditions: read-out: pA2 (converted).
Experiment [5] concerns the target T3, Melanocortin receptor 3 (Mus musculus, UniProt P33033). As to the kind of experiment: Agonist activity at mouse melanocortin receptor 3 expressed in HEK293 cells assessed as stimulation of intracellular cAMP accumulation incubated for 24 hrs by beta-galactosidase reporter gene assay.
Experiment [6] has as its target Melanocortin receptor 4 (Mus musculus) (UniProt P56450). As to the kind of experiment: Agonist activity at mouse melanocortin receptor 4 expressed in HEK293 cells assessed as stimulation of intracellular cAMP accumulation at 10 uM incubated for 24 hrs by beta-galactosidase reporter gene assay relative to control. In short, it runs like this: as §1
Experiment [7] concerns the target T3, Melanocortin receptor 3. As to the kind of experiment: Antagonist activity at mouse melanocortin receptor 3 expressed in HEK293 cells assessed as inhibition of NDP-MSH-induced intracellular cAMP accumulation incubated for 24 hrs by beta-galactosidase reporter gene assay.
The target of experiment [8] is Melanocortin receptor 5 (Mus musculus) (UniProt P41149). As to the kind of experiment: Agonist activity at mouse melanocortin receptor 5 expressed in HEK293 cells assessed as stimulation of intracellular cAMP accumulation at 10 uM incubated for 24 hrs by beta-galactosidase reporter gene assay relative to control. As to conditions: filed as agonist, time 6.0 hrs, in the assay text read “6 hrs” for “24 hrs”. In short, it runs like this: as §1

For experiment [9], the target named is Melanocyte-stimulating hormone receptor (Mus musculus) (UniProt Q01727). As to the kind of experiment: Agonist activity at mouse melanocortin receptor 1 expressed in HEK293 cells assessed as stimulation of intracellular cAMP accumulation at 10 uM incubated for 24 hrs by beta-galactosidase reporter gene assay relative to control. As to conditions: filed as agonist. In short, it runs like this:
as §1

The target of experiment [10] is T2, Melanocyte-stimulating hormone receptor. As to the kind of experiment: Antagonist activity at mouse melanocortin receptor 1 expressed in HEK293 cells assessed as inhibition of NDP-MSH-induced intracellular cAMP accumulation incubated for 24 hrs by beta-galactosidase reporter gene assay.

pEC50: −log10 of the molar value.

T2 sequence (Q01727 whole entry): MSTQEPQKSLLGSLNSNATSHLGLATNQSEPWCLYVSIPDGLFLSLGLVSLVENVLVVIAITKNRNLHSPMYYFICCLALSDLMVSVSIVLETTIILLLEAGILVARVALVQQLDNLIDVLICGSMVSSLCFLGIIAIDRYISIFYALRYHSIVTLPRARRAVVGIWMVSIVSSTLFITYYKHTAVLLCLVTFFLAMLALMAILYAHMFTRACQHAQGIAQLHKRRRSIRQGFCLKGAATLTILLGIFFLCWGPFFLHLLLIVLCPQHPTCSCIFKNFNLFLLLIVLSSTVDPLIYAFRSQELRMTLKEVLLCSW
Chain of Melanocortin receptor 4 (Mus musculus) (P56450 whole entry): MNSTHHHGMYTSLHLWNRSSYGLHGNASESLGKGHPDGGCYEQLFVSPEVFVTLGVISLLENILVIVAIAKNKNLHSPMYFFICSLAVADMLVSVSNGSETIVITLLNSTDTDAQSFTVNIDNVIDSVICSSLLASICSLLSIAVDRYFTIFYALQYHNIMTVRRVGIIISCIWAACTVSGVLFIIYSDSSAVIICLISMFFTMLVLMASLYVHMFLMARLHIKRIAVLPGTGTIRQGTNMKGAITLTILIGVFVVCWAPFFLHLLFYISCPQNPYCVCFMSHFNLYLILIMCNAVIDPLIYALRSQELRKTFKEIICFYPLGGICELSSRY
T3 sequence (P33033 whole entry): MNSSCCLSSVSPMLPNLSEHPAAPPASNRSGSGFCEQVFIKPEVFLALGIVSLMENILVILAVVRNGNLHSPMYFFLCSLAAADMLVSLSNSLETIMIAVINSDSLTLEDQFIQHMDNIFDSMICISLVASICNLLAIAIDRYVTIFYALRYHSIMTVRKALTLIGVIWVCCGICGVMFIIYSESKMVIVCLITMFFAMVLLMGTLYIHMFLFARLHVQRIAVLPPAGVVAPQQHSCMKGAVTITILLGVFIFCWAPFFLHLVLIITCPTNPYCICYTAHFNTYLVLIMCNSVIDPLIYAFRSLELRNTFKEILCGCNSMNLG
Chain of Melanocortin receptor 5 (P41149 whole entry): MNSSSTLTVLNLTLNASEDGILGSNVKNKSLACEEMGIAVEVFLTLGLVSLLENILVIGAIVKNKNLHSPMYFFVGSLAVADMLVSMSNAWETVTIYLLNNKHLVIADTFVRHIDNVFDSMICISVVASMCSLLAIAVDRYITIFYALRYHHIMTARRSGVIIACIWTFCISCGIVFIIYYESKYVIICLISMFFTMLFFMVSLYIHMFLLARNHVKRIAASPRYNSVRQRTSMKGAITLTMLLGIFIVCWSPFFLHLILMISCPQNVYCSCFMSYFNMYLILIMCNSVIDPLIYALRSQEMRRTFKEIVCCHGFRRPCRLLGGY
Chain of Melanocyte-stimulating hormone receptor (Mus musculus) (Q01727 whole entry, looked up): as the sequence (Q01727 whole entry) above
T1 sequence (P56450 whole entry): as the sequence (P56450 whole entry) above
Chain of Melanocortin receptor 5 (Mus musculus) (P41149 whole entry): as the sequence (P41149 whole entry) above

Consider `CC(C)[C@@H]1CNC(=N)N1C[C@@H]1CCCN1C[C@@H](Cc1ccccc1)N1C[C@@H]([C@@H](C)O)N(CC23CC4CC(CC(C4)C2)C3)C1=N`, for which the pEC50 is 6.24 in experiment [1], 6.74 in experiment [2], 6.36 in experiment [3] and 6.44 in experiment [5]. Further, in [4], the Kb was 1580 nM. Moreover, the Emax in [6] (filed as agonist) stood at 75%.

In the case of `CCC[C@@H]1CN([C@H](Cc2ccccc2)CN2CCC[C@H]2CN2C(=N)NC[C@H]2C(C)C)C(=N)N1CCCC(C)C`, the pEC50 in experiment [2] is 5.69; in experiment [3] it was 4.64; in experiment [7], less than 4.00. The maximal response (Emax) in [6] (filed as agonist) came to 41%.

For the molecule `CC(C)CCCN1C(=N)N([C@H](Cc2ccccc2)CN2CCC[C@H]2CN2C(=N)NC[C@H]2C(C)C)C[C@H]1C(C)C`, the pEC50 in experiment [2] was 5.80; in experiment [3], 4.99; in experiment [7], less than 4.00. The Emax in experiment [6] was 21%.

In the case of `CC(C)CCCN1C(=N)N([C@H](Cc2ccccc2)CN2CCC[C@H]2CN2C(=N)NC[C@H]2C(C)C)C[C@H]1[C@@H](C)O`, the maximal response (Emax) in experiment [8] was determined as 40%; in experiment [9] it was 51%. The negative logarithm of the EC50 (pEC50) in experiment [7] was less than 4.00.

As to `CC(C)CCCN1C(=N)N([C@H](Cc2ccccc2)CN2CCC[C@H]2CN2C(=N)NC[C@H]2CC(C)C)C[C@H]1[C@@H](C)O`, the Emax in experiment [8] was found to be 77%; in [9] it was 62%. In experiment [7], the pEC50 is less than 4.00.

For the molecule `CCC[C@@H]1CN([C@H](Cc2ccccc2)CN2CCC[C@H]2CN2C(=N)NC[C@H]2CC(C)C)C(=N)N1CCCC(C)C`, the values for the pEC50 in experiment [10], in [2] and in experiment [7] were less than 4.00, 5.66 and less than 4.00, respectively. Also, the maximal response (Emax) in [6] (filed as agonist) came out at 51%.

A word on the pEC50: it is −log10 of the EC50, conventionally taken in molar units. Broadly, the Emax is the size of the effect at its maximum, as opposed to the concentration needed.

These data come from ChEMBL document CHEMBL4834429, “Discovery of Nanomolar Melanocortin-3 Receptor (MC3R)-Selective Small Molecule Pyrrolidine Bis-Cyclic Guanidine Agonist Compounds Via a High-Throughput "Unbiased" Screening Campaign” (J Med Chem, 2021).
